Experiments:
[1] = tested on: Tyrosine-protein kinase ABL1 (Homo sapiens), P00519 [T315I]; assay: Binding affinity to human non-phosphorylated ABL1 T315I mutant (S229 to K512 residues) expressed in mammalian expression system assessed as residual binding level at 1 uM by Kinomescan method relative to control
Summary of the method: (§1)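 Kinome-wide single-concentration binding screen (KINOMEscan) at 1 μM against a panel of 468 purified kinases and mutants. Read-out is relative binding of each kinase compared with control. Selectivity across the panel was summarised as an S(10) score.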

[2] = target: RAC-beta serine/threonine-protein kinase (Homo sapiens) (UniProt P31751); assay: Binding affinity to wild-type human partial length AKT2 expressed in bacterial expression system assessed as residual binding level at 1 uM by Kinomescan method relative to control
Summary of the method: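 Single-concentration KINOMEscan (DiscoverX) binding screen at 1 μM against a panel of 468 purified kinases and mutants. The read-out is binding relative to control.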

[3] = target: 5'-AMP-activated protein kinase catalytic subunit alpha-1 (Homo sapiens) (UniProt Q13131); assay: Binding affinity to wild-type human partial length AMPK alpha1 (M1 to E306 residues) expressed in bacterial expression system assessed as residual binding level at 1 uM by Kinomescan method relative to control
Summary of the method: (§2)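 Kinome-wide competition binding screen against a panel of 468 purified kinases/mutants, with the test compound at a single concentration of 1 μM. Read-out is the relative binding activity of each kinase in the presence of compound.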

[4] = target: Calcium/calmodulin-dependent protein kinase type 1G (Homo sapiens) (UniProt Q96NX5); assay: Binding affinity to wild-type human partial length CAMK1G (M1 to A342 residues) expressed in bacterial expression system assessed as residual binding level at 1 uM by Kinomescan method relative to control
Calcium/calmodulin-dependent protein kinase type 1G (Homo sapiens), sequence (Q96NX5 whole entry, the tested form may be a part): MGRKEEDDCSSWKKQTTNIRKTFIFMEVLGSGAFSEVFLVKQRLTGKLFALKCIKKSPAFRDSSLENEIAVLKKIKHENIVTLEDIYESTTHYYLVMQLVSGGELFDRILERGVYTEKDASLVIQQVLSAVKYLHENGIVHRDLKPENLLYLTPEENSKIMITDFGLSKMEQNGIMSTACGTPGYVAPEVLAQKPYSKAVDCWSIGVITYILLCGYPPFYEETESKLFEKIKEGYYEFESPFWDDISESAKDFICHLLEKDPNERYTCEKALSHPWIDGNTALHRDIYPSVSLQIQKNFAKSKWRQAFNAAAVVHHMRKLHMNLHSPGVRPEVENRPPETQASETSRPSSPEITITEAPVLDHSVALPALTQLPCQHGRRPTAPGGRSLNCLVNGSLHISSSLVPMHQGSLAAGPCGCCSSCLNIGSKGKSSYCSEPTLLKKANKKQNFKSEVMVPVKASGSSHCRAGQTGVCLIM

[5] = target: Cyclin-dependent kinase 4 (Homo sapiens) (UniProt P11802); assay: Binding affinity to wild-type human full length CDK4 (M1 to E303 residues) expressed in mammalian expression system assessed as residual binding level at 1 uM by Kinomescan method relative to control
Summary of the method: (§3)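 Single-concentration (1 μM) competition-binding screen run by KINOMEscan against a panel of 468 purified kinases and mutants. The read-out is the relative binding activity of the test compound to each kinase.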

[6] = target: Cyclin-dependent kinase 9 (Homo sapiens) (UniProt P50750); assay: Binding affinity to wild-type human full length CDK9 (M1 to F372 residues) expressed in bacterial expression system assessed as residual binding level at 1 uM by Kinomescan method relative to control; summary of the method: as §3
[7] = target: Macrophage colony-stimulating factor 1 receptor (Homo sapiens) (UniProt P07333); assay: Binding affinity to wild-type human partial length CSF1R (I564 to S939 residues) expressed in bacterial expression system assessed as residual binding level at 1 uM by Kinomescan method relative to control
[8] = target: Death-associated protein kinase 3 (Homo sapiens) (UniProt O43293); assay: Binding affinity to wild-type human partial length DAPK3 (M1 to A277 residues) expressed in bacterial expression system assessed as residual binding level at 1 uM by Kinomescan method relative to control
Death-associated protein kinase 3 (Homo sapiens), sequence (O43293 whole entry, looked up, the tested form may be a part): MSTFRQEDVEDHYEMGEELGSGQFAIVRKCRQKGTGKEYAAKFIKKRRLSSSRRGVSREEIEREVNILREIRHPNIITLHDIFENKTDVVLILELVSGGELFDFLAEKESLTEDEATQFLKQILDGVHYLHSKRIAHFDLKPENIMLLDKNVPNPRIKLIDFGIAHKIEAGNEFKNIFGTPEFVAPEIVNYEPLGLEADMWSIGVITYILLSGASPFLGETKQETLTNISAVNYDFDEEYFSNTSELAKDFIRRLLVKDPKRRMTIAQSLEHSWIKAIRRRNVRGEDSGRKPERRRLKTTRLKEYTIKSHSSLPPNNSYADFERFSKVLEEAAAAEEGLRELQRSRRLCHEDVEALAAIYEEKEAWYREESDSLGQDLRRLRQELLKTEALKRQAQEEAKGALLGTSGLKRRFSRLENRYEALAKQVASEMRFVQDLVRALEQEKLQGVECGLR

[9] = target: Dual specificity tyrosine-phosphorylation-regulated kinase 1A (Homo sapiens) (UniProt Q13627); assay: Binding affinity to wild-type human partial length DYRK1A (H129 to S509 residues) expressed in mammalian expression system assessed as residual binding level at 1 uM by Kinomescan method relative to control
[10] = target: Ephrin type-A receptor 3 (Homo sapiens) (UniProt P29320); assay: Binding affinity to wild-type human partial length EPHA3 (D604 to K889 residues) expressed in bacterial expression system assessed as residual binding level at 1 uM by Kinomescan method relative to control; summary of the method: as §2
[11] = target: Focal adhesion kinase 1 (Homo sapiens) (UniProt Q05397); assay: Binding affinity to wild-type human partial length FAK (D402 to R696 residues) expressed in bacterial expression system assessed as residual binding level at 1 uM by Kinomescan method relative to control
[12] = target: G protein-coupled receptor kinase 3 (Homo sapiens) (UniProt P35626); assay: Binding affinity to wild-type human full length GRK3 (M1 to L688 residues) expressed in mammalian expression system assessed as residual binding level at 1 uM by Kinomescan method relative to control; summary of the method: as §3
G protein-coupled receptor kinase 3 (Homo sapiens), sequence (P35626 whole entry, the tested form may be a part): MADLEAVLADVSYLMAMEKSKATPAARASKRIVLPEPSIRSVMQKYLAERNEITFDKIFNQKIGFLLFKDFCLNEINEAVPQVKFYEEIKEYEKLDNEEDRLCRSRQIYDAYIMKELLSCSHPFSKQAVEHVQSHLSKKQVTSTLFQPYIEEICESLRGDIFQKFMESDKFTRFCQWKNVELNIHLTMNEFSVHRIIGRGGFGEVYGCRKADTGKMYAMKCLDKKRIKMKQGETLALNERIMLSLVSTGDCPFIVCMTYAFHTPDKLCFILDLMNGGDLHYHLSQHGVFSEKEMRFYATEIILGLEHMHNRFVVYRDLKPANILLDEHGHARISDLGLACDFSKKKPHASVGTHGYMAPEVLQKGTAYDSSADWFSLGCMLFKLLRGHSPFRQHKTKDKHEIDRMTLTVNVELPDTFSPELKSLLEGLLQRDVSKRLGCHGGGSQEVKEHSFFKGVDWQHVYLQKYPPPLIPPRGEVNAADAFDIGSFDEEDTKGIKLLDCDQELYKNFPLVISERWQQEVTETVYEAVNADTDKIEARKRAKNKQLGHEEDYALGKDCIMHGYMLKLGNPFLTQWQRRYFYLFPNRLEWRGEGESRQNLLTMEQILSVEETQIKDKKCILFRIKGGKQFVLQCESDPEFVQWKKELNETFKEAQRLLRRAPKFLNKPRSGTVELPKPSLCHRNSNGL

[13] = target: Homeodomain-interacting protein kinase 4 (Homo sapiens) (UniProt Q8NE63); assay: Binding affinity to wild-type human partial length HIPK4 (M1 to V384 residues) expressed in bacterial expression system assessed as residual binding level at 1 uM by Kinomescan method relative to control; summary of the method: as §2
[14] = tested on: Mast/stem cell growth factor receptor Kit (Homo sapiens), P10721 [D816V]; assay: Binding affinity to human partial length KIT D816V mutant (I571 to D952 residues) expressed in bacterial expression system assessed as residual binding level at 1 uM by Kinomescan method relative to control; summary of the method: as §1
Mast/stem cell growth factor receptor Kit (Homo sapiens), P10721 [D816V], sequence (P10721 whole entry D816V, the tested form may be a part): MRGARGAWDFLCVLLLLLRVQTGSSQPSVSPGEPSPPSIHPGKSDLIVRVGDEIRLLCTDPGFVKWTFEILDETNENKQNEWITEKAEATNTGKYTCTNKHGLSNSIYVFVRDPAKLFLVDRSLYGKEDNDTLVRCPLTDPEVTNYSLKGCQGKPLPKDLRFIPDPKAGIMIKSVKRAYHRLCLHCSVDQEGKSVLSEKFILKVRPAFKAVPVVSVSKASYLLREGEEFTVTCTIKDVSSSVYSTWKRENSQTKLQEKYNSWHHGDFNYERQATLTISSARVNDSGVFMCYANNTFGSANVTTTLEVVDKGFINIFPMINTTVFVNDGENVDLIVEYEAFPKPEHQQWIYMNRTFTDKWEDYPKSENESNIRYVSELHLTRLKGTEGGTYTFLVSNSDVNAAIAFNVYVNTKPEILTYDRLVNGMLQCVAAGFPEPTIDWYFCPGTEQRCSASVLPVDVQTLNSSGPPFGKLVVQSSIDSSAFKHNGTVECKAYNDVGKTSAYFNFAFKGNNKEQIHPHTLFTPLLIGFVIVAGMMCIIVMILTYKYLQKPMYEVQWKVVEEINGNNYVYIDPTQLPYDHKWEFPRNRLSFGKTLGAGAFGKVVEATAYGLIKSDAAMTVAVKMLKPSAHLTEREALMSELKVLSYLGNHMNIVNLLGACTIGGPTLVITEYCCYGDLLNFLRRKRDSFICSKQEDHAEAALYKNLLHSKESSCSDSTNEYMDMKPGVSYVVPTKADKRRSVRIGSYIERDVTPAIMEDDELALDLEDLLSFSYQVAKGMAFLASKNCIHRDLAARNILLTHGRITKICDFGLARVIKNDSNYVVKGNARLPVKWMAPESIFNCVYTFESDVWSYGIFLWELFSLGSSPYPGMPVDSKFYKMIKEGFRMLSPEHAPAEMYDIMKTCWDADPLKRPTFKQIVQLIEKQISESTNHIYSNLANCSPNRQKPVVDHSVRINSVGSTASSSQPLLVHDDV

[15] = tested on: Mast/stem cell growth factor receptor Kit (Homo sapiens), P10721 [V559D]; assay: Binding affinity to human partial length KIT V559D mutant (Y545 to D952 residues) expressed in bacterial expression system assessed as residual binding level at 1 uM by Kinomescan method relative to control; summary of the method: as §1
[16] = target: Macrophage-stimulating protein receptor (Homo sapiens) (UniProt Q04912); assay: Binding affinity to wild-type human partial length MST1R (I1057 to L1363 residues) expressed in bacterial expression system assessed as residual binding level at 1 uM by Kinomescan method relative to control
Macrophage-stimulating protein receptor (Homo sapiens), sequence (Q04912 25-304 limits assumed): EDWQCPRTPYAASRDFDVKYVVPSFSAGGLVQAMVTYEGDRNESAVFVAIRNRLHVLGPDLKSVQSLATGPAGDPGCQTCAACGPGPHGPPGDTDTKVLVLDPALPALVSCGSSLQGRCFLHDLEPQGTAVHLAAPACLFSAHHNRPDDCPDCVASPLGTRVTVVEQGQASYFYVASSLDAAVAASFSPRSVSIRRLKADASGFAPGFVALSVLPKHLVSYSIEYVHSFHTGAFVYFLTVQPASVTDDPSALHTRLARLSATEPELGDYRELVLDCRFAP
Macrophage-stimulating protein receptor (Homo sapiens), sequence (Q04912 310-1400 limits assumed): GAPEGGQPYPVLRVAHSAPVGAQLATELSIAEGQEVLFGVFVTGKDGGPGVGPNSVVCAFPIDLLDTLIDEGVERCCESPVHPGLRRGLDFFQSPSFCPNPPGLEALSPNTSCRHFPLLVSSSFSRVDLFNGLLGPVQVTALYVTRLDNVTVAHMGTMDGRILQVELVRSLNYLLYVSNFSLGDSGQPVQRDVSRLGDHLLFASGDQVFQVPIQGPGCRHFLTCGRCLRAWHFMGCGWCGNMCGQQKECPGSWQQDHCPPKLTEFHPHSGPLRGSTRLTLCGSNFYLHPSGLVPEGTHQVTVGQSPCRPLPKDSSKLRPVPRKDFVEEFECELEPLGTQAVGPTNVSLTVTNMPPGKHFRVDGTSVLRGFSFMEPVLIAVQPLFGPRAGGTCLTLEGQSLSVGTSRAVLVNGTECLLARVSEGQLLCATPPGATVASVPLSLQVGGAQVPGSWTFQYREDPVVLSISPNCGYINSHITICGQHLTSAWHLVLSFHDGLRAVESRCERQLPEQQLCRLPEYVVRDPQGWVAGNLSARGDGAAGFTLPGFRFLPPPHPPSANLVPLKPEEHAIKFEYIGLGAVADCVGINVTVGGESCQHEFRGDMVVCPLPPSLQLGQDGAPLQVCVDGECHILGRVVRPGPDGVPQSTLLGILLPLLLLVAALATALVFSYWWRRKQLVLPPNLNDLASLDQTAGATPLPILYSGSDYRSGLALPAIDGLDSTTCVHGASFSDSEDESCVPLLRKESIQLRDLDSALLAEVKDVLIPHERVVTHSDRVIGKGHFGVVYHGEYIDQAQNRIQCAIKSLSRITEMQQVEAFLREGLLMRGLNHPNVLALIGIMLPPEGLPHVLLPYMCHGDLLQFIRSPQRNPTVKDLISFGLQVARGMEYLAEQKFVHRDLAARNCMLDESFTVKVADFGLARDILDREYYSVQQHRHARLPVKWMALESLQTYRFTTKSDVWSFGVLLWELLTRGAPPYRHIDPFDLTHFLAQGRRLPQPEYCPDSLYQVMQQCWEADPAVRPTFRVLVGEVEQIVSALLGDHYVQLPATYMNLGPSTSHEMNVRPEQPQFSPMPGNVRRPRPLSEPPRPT

[17] = target: Mitogen-activated protein kinase kinase kinase 14 (Homo sapiens) (UniProt Q99558); assay: Binding affinity to wild-type human partial length NIK (L318 to P947 residues) expressed in mammalian expression system assessed as residual binding level at 1 uM by Kinomescan method relative to control
Summary of the method: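 KINOMEscan competition binding against a panel of 468 purified kinases/mutants, compound tested at 1 μM; readout is relative binding activity versus control.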

[18] = target: Phosphatidylinositol 4-phosphate 3-kinase C2 domain-containing subunit beta (Homo sapiens) (UniProt O00750); assay: Binding affinity to wild-type human partial length PIK3C2B (M1 to L1634 residues) expressed in mammalian expression system assessed as residual binding level at 1 uM by Kinomescan method relative to control
[19] = target: High affinity nerve growth factor receptor (Homo sapiens) (UniProt P04629); assay: Binding affinity to wild-type human partial length TRKA (G475 to G790 residues) expressed in mammalian expression system assessed as residual binding level at 1 uM by Kinomescan method relative to control
[20] = MRT (0 to t) in Sprague-Dawley rat at 1 mg/kg, iv; format: ADME, organism-based; conditions: in vivo
[21] = target: T1, Platelet-derived growth factor receptor alpha (Homo sapiens, UniProt P16234); assay: Inhibition of PDGF-induced PDGFRalpha autophosphorylation at Y754 residue in human NCI-H1703 cells after 2 hrs in presence of PDGF-AA by Western blot analysis; format: cell-based
T1 sequence (P16234 whole entry): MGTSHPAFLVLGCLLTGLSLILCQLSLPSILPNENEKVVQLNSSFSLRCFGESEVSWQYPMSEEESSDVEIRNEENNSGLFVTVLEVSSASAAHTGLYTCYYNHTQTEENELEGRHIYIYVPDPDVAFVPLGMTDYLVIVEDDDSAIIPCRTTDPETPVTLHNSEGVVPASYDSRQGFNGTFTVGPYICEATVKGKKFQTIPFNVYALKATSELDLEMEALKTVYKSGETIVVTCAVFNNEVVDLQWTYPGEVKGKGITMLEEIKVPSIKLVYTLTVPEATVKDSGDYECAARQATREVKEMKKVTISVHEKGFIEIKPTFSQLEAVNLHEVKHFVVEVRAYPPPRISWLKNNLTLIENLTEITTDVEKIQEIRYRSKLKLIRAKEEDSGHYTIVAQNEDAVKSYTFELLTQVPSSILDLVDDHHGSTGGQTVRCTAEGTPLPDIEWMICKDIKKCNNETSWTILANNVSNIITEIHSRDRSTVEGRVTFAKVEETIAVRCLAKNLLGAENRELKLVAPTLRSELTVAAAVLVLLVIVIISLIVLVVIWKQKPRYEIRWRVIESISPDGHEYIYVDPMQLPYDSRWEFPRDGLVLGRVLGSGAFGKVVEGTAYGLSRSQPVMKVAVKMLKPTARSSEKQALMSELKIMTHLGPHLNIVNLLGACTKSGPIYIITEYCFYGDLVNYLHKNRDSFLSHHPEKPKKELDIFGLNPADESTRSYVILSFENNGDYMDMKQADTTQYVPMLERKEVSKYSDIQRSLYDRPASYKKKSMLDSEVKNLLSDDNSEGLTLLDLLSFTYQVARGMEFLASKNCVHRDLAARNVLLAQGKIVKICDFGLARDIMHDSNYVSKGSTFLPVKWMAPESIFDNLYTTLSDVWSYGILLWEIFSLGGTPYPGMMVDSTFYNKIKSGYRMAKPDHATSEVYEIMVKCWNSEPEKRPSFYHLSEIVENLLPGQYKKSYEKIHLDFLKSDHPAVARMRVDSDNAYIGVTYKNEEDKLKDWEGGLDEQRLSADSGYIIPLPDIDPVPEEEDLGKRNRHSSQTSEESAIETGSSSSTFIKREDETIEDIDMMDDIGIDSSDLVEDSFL

[22] = target: T1, Platelet-derived growth factor receptor alpha; assay: Inhibition of PDGF-induced PDGFRalpha autophosphorylation at Y849 residue in human NCI-H1703 cells after 2 hrs in presence of PDGF-AA by Western blot analysis; format: cell-based

In the case of `Cc1ccc(NC(=O)c2ccc(CN(CCN(C)C)C(=O)c3cccnc3)cc2)cc1Nc1nccc(-c2cccnc2)n1`, the Activity [1] is reported as 100%, the Activity [2] is reported as 100% and the Activity [3] is reported as 92%. For the same molecule, the Activity [4] was 100%, the Activity [5] was 100% and the Activity [6] was 100%. The Activity [7] was 10%, the Activity [8] was 93% and the Activity [9] was 100%. The Activity [10] was 89%, the Activity [11] was 90% and the Activity [12] was 98%. For the same molecule, the Activity [13] was 74%, the Activity [14] was 88% and the Activity [15] was 0.8%. For the same molecule, the Activity [16] was 100%, the Activity [17] was 82% and the Activity [18] was 97%. For the same molecule, the Activity [19] was 95%, the MRT last [20] was 53.5 min and the inhibition [21] was “Dose-dependent effect”. The inhibition [22] was “Dose-dependent effect”.

Source: ChEMBL document CHEMBL4229344 (Eur J Med Chem, 2018)
